ChEMBL document CHEMBL5154918, “Synthesis and Biological Characterization of a Series of 2-Sulfonamidebenzamides as Allosteric Modulators of MrgX1” (ACS Med Chem Lett, 2022)

Experiments:
[1] = biological target: T1, Mas-related G-protein coupled receptor member X1 (Homo sapiens, UniProt Q96LB2); assay: Positive allosteric modulator activity at human MRGPRX1 expressed in HEK293 cells in presence of BAM8-22 by Fluo4-dye based FLIPR assay; format: cell-based
Method in brief: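 HEK293 cells expressing MrgX1. Compounds tested in the presence of 10 nM BAM8-22. Emax normalized to control compound ML382; mean ± SEM of n = 2 experiments.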

[2] = biological target: T1, Mas-related G-protein coupled receptor member X1; assay: Positive allosteric modulator activity at human MRGPRX1 expressed in HEK293 cells assessed as maximal efficacy at 5 uM in presence of BAM8-22 by Fluo4-dye based FLIPR assay relative to control; format: cell-based
[3] = Plasma protein binding in mouse assessed as unbound fraction; format: ADME, cell-free; details: read-out: PPB
Method in brief: (§1)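 Equilibrium dialysis in human and mouse plasma; results expressed as […] fraction unbound.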

[4] = Microsomal stability in mouse liver microsomes assessed as intrinsic clearance; format: ADME, Microsome; details: read-out: CLH
Method in brief: (§2)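 Intrinsic clearance measured in human and mouse liver microsomes. Hepatic clearance predicted from it with the well-stirred organ CL model, binding terms excluded.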

[5] = Plasma protein binding in human assessed as unbound fraction; format: ADME, cell-free; details: read-out: PPB; method in brief: as §1
[6] = Microsomal stability in human liver microsomes assessed as intrinsic clearance; format: ADME, Microsome; details: read-out: CLH; method in brief: as §2
[7] = filed as positive allosteric modulator

T1 sequence (Q96LB2 whole entry): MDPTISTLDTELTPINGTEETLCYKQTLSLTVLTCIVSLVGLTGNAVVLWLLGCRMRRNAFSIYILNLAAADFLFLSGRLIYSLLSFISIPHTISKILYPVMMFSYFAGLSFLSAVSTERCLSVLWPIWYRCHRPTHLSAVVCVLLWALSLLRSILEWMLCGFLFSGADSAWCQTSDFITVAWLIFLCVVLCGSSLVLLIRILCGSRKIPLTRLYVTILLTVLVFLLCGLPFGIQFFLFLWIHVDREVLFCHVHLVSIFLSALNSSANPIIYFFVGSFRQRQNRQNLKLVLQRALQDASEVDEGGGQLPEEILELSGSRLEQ

Row | Compound | EC50 [1] [nM] | Emax [2, 7] [%] | Emax [2] [%] | further results
1 | CCOc1ccc(NC(=O)c2ccccc2NS(=O)(=O)C2CC2)c(OCC)c1 | 1090 | 73.2 |  | 
2 | CCOc1ccc(F)cc1NC(=O)c1ccccc1NS(=O)(=O)CC | 285 | 74 |  | 
3 | CCOc1ccccc1CNC(=O)c1ccccc1NS(=O)(=O)C1CC1 |  |  | 12.7 | 
4 | CCOc1ccccc1Nc1nn(S(=O)(=O)C2CC2)c2ncccc12 |  |  | -11.7 | 
5 | O=C(Nc1ccccc1OCC(F)(F)F)c1cc(F)ccc1NS(=O)(=O)C1CC1 |  | 59.8 |  | 
6 | CCOc1ccccc1NC(=O)c1ncccc1NS(=O)(=O)C1CC1 |  |  | 0.1 | 
7 | CCOc1ccccc1Nc1nn(S(=O)(=O)C2CC2)c2ccccc12 |  |  | -5.7 | 
8 | O=C(Nc1ccccc1OCC(F)(F)F)c1cc(Cl)ccc1NS(=O)(=O)C1CC1 | 915 | 103 |  | 
9 | CCOc1ccccc1NC(=O)c1ccc2ccccc2c1NS(=O)(=O)C1CC1 |  |  | 8.9 | 
10 | CCOc1ccc(F)cc1NC(=O)c1cc(Cl)ccc1NS(=O)(=O)CC | 206 | 118 |  | 
11 | Cc1ccc(NS(=O)(=O)C2CC2)c(C(=O)Nc2ccccc2OCC(F)(F)F)c1 | 369 | 89.9 |  | 
12 | COc1ccc(NC(=O)c2ccccc2NS(=O)(=O)C2CC2)cc1 |  |  | -15.6 | 
13 | O=C(c1ccccc1NS(=O)(=O)C1CC1)N1CCCc2ccccc21 |  |  | 6.8 | 
14 | CCOC1CCCCC1NC(=O)c1ccccc1NS(=O)(=O)C1CC1 (stereo not drawn) |  |  | 24.2 | 
15 | O=C(Nc1cccc2occc12)c1ccccc1NS(=O)(=O)C1CC1 | 14200 | 53.4 |  | 
16 | CCOc1ccccc1NC(=O)c1ccc(NS(=O)(=O)C2CC2)cc1 |  | 70.6 |  | 
17 | CCOc1ccccc1-c1nnc(-c2ccccc2NS(=O)(=O)C2CC2)[nH]1 |  |  | 7.5 | 
18 | CCS(=O)(=O)Nc1ccc(F)cc1C(=O)Nc1ccccc1OCC(F)(F)F | 435 | 100 |  | 
19 | CCOc1ccccc1NC(=O)c1cccc(NS(=O)(=O)C2CC2)c1 |  |  | -44.4 | 
20 | CCOc1ccccc1Nc1nn(S(=O)(=O)C2CC2)c2cccnc12 |  |  | 1.9 | 

Row | Compound | EC50 [1] [nM] | Emax [2, 7] [%] | Emax [2] [%] | further results
21 | CCOc1ccccc1NC(=O)c1cc(C)ccc1NS(=O)(=O)CC | 217 | 108 |  | 
22 | CCS(=O)(=O)Nc1ccc(C)cc1C(=O)Nc1ccccc1OCC(F)(F)F |  | 58.4 |  | 
23 | O=C(Nc1ccccc1OCC(F)(F)F)c1ccc(F)cc1NS(=O)(=O)C1CC1 |  |  | 29.1 | 
24 | CCOc1ccccc1NC(=O)c1cc(Cl)ccc1NS(=O)(=O)CC | 407 | 89.2 |  | 
25 | CCOc1ccccc1NC(=O)c1ccc(Cl)cc1NS(=O)(=O)C1CC1 |  |  | 36.1 | 
26 | CCS(=O)(=O)Nc1ccccc1C(=O)Nc1ccc(F)cc1OCC(F)(F)F | 1400 | 91.4 |  | fraction unbound [3]: 0.021; CLint scaled [4]: 1210 mL/min/kg; fraction unbound [5]: 0.005; CLint scaled [6]: 80 mL/min/kg
27 | CCOc1ccc(F)cc1NC(=O)c1cc(C)ccc1NS(=O)(=O)CC | 80 | 128 |  | fraction unbound [3]: 0.014; CLint scaled [4]: 1000 mL/min/kg; fraction unbound [5]: 0.003; CLint scaled [6]: 69.3 mL/min/kg
28 | CCOc1ccccc1NC(=O)c1cc(C)ccc1NS(=O)(=O)C1CC1 | 103 | 104 |  | fraction unbound [3]: 0.043; CLint scaled [4]: 410 mL/min/kg; fraction unbound [5]: 0.003; CLint scaled [6]: 75.1 mL/min/kg
29 | CCOc1ccccc1NC(=O)c1cc(F)ccc1NS(=O)(=O)C1CC1 | 173 | 102 |  | fraction unbound [3]: 0.041; CLint scaled [4]: 383 mL/min/kg; fraction unbound [5]: 0.004; CLint scaled [6]: 45.4 mL/min/kg
30 | O=C(Nc1cccc2c1OC(F)(F)O2)c1ccccc1NS(=O)(=O)C1CC1 |  |  | 14.6 | 
31 | O=C(c1ccccc1NS(=O)(=O)C1CC1)N1CCOc2ccccc21 |  |  | 2.7 | 
32 | CCOc1ccccc1-c1nnc(-c2ccccc2NS(=O)(=O)C2CC2)o1 |  |  | 6.7 | 
33 | O=C(Nc1ccccc1OCC1CC1)c1ccccc1NS(=O)(=O)C1CC1 | 1360 | 61.5 |  | 
34 | CCOc1cc(F)ccc1NC(=O)c1ccccc1NS(=O)(=O)C1CC1 |  |  | -10.5 | 
35 | CCOc1ccc(F)cc1NC(=O)c1cc(F)ccc1NS(=O)(=O)CC | 31 | 136 |  | fraction unbound [3]: 0.001; CLint scaled [4]: 1240 mL/min/kg; fraction unbound [5]: 0.002; CLint scaled [6]: 69.1 mL/min/kg
36 | O=C(Nc1cccc2c1OCCO2)c1ccccc1NS(=O)(=O)C1CC1 | 9010 |  | 37.9 | 
37 | CCOc1ccccc1NC(=O)c1cc2ccccc2cc1NS(=O)(=O)C1CC1 |  |  | 29.7 | 
38 | CCOc1ccc(F)cc1NC(=O)c1cc(Cl)ccc1NS(=O)(=O)C1CC1 | 55 | 104 |  | fraction unbound [3]: 0.003; CLint scaled [4]: > 2400 mL/min/kg; fraction unbound [5]: 0.001; CLint scaled [6]: 138 mL/min/kg
39 | CCOc1ccccc1NC(=O)c1cc(Cl)ccc1NS(=O)(=O)C1CC1 | 54 | 110 |  | fraction unbound [3]: 0.001; CLint scaled [4]: 1470 mL/min/kg; fraction unbound [5]: 0.001; CLint scaled [6]: 130 mL/min/kg
40 | Cc1cc2cccc(NC(=O)c3ccccc3NS(=O)(=O)C3CC3)c2o1 | 1040 | 66.3 |  | fraction unbound [3]: 0.026; CLint scaled [4]: 1460 mL/min/kg; fraction unbound [5]: < 0.003; CLint scaled [6]: 74.9 mL/min/kg

Row | Compound | EC50 [1] [nM] | Emax [2, 7] [%] | Emax [2] [%] | further results
41 | COCCOc1ccccc1NC(=O)c1ccccc1NS(=O)(=O)C1CC1 |  |  | 20.7 | 
42 | CCOc1ccccc1NC(=O)c1ccc(C)cc1NS(=O)(=O)C1CC1 |  |  | 3.2 | 
43 | O=C(Nc1cccc2c1OCCC2)c1ccccc1NS(=O)(=O)C1CC1 |  |  | 27 | 
44 | CCCOc1ccccc1NC(=O)c1ccccc1NS(=O)(=O)C1CC1 | 506 | 80.8 |  | fraction unbound [3]: 0.015; CLint scaled [4]: 4890 mL/min/kg; fraction unbound [5]: < 0.003; CLint scaled [6]: 116 mL/min/kg
45 | CC1(C)Oc2cccc(NC(=O)c3ccccc3NS(=O)(=O)C3CC3)c2O1 |  |  | -25.6 | 
46 | CCOc1ccccc1NC(=O)c1ccccc1NS(=O)(=O)C1CC1 | 124 | 100 |  | fraction unbound [3]: 0.017; CLint scaled [4]: 1060 mL/min/kg; fraction unbound [5]: 0.004; CLint scaled [6]: 61.9 mL/min/kg
47 | CCOc1ccccc1NC(=O)c1ccncc1NS(=O)(=O)C1CC1 |  |  | 12.1 | 
48 | O=C(Nc1ccccc1OCC(F)(F)F)c1ccccc1NS(=O)(=O)C1CC1 | 502 | 95 |  | fraction unbound [3]: 0.022; CLint scaled [4]: 979 mL/min/kg; fraction unbound [5]: 0.004; CLint scaled [6]: 40.2 mL/min/kg
49 | O=C(Nc1ccc2c(c1)OCCO2)c1ccccc1NS(=O)(=O)C1CC1 |  |  | 2.1 | 
50 | CCOc1cccnc1NC(=O)c1ccccc1NS(=O)(=O)C1CC1 |  |  | 1.6 | 
51 | CCS(=O)(=O)Nc1ccc(Cl)cc1C(=O)Nc1ccccc1OCC(F)(F)F | 366 | 89.5 |  | 
52 | CC(C)Oc1ccccc1NC(=O)c1ccccc1NS(=O)(=O)C1CC1 | 2830 | 83.1 |  | 
53 | O=C(Nc1ccccc1OC1CCCC1)c1ccccc1NS(=O)(=O)C1CC1 | 3140 | 80.1 |  | 
54 | COc1ccccc1N(C)C(=O)c1ccccc1NS(=O)(=O)C1CC1 |  |  | -11.9 | 
55 | CCOc1cccc2nc(-c3ccccc3NS(=O)(=O)C3CC3)[nH]c12 |  |  | 23.8 | 
56 | CCOc1ccccc1NC(=O)c1ccc(F)cc1NS(=O)(=O)C1CC1 | 860 | 67.6 |  | 
57 | CCOc1ccccc1NC(=O)c1cc(F)ccc1NS(=O)(=O)CC | 98 | 107 |  | fraction unbound [3]: 0.041; CLint scaled [4]: 269 mL/min/kg; fraction unbound [5]: 0.002; CLint scaled [6]: 36 mL/min/kg
58 | O=C(Nc1cccc2c1OCO2)c1ccccc1NS(=O)(=O)C1CC1 |  |  | 7.4 | 
